Experimental data from paper PMC9868104 (Cell chemical biology, 2022).
Values belong to the compound of their own block, whether it stands above or below them.

How the values were obtained:
[1] = tested on: STING signaling (STING, pTBK1, pIRF3); experiment: STING, pTBK1 and pIRF3 western blot in CT-26 cells; assay type: cell-based, mouse
How it was run: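 Lysates were made in HEPES/Triton buffer with TCEP, protease and phosphatase inhibitors and 30 μM pan-PARP inhibitor, normalized by Bradford, and run on SDS-PAGE and nitrocellulose. Blots were probed overnight at 4°C for STING, phospho-TBK1 Ser172 and phospho-IRF3 Ser396 (1:1000 for both phospho antibodies), with tubulin as loading control, and read by HRP chemiluminescence.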

[2] = biological target: T1, PARP7 (Homo sapiens, UniProt Q7Z3E1); experiment: PASTA biochemical PARP screening assay, PARP7; settings: in words
T1 sequence (Q7Z3E1 1-657): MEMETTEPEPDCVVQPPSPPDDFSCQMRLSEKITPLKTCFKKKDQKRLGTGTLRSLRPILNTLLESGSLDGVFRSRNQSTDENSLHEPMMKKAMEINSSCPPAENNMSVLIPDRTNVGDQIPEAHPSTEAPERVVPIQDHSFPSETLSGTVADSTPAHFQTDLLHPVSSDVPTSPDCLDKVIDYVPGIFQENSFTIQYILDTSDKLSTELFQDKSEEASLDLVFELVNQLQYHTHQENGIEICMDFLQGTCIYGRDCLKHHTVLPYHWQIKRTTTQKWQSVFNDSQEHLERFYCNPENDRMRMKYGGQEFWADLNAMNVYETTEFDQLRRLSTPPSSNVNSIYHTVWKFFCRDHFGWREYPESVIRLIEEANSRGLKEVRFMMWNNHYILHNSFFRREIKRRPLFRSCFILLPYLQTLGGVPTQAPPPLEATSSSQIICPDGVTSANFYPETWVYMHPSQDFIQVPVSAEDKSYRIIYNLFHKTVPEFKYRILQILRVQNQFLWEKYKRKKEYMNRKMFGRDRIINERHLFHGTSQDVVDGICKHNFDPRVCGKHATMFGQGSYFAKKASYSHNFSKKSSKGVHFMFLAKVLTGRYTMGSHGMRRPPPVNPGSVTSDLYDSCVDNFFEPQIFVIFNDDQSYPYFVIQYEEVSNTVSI

[3] = biological target: T2, PARP1 (Homo sapiens, UniProt P09874); experiment: PASTA biochemical PARP screening assay, PARP1; settings: in words
T2 sequence (P09874 whole entry): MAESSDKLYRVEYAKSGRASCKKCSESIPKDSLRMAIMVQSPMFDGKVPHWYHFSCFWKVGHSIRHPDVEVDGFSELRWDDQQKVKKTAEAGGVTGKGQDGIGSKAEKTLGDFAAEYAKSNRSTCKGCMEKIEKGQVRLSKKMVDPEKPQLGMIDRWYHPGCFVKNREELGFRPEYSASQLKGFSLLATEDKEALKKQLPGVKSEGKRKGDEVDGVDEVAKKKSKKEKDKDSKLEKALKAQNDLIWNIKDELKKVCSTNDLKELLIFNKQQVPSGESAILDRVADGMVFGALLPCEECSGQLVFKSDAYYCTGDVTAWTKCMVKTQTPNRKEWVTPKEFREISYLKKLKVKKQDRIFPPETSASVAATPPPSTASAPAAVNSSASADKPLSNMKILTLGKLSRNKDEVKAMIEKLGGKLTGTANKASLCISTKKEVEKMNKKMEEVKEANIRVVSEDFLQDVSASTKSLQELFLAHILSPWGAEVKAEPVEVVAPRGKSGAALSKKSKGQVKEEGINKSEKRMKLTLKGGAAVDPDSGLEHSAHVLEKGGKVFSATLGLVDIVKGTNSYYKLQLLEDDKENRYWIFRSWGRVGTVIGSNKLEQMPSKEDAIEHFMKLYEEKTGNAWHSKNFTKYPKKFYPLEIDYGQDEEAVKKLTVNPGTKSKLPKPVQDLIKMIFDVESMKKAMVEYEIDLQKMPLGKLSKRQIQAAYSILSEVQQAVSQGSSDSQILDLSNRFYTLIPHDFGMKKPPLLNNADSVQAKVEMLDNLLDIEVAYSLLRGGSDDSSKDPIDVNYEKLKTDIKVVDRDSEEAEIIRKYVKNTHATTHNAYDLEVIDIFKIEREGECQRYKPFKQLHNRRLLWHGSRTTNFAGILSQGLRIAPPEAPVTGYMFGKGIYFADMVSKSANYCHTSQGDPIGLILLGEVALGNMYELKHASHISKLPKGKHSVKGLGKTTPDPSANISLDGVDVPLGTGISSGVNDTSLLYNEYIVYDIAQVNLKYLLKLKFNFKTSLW

[4] = biological target: PARP2 (Homo sapiens, UniProt Q9UGN5); experiment: PASTA biochemical PARP screening assay, PARP2; settings: in words
Chain of PARP2 (Q9UGN5 whole entry): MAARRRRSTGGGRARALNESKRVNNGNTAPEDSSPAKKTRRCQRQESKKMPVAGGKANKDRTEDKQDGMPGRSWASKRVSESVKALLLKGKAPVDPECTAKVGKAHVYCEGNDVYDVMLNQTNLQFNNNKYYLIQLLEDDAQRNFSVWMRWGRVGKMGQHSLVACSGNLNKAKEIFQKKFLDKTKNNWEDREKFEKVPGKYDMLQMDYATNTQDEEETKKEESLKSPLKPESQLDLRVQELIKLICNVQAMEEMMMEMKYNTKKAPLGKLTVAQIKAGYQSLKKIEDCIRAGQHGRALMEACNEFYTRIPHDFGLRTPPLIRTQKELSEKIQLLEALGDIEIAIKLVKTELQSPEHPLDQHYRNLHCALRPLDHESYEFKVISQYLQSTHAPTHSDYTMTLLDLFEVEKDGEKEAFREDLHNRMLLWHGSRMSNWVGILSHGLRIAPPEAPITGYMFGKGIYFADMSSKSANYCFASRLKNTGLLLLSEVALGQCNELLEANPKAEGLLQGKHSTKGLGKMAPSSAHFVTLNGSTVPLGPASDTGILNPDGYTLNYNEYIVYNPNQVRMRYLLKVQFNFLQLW

[5] = tested on: other PARP family members; experiment: PASTA family-wide PARP inhibitor screening, other PARP family members; assay type: biochemical
[6] = tested on: PARP7 protein levels; experiment: Endogenous PARP7 protein levels in CT-26 cells; assay type: cell-based, mouse
[7] = tested on: ISRE luciferase reporter (type I interferon); experiment: ISRE luciferase assay in ISRE-Luc CT-26 cells; assay type: cell-based, mouse; settings: 18 h, saturating doses
How it was run: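 ISRE-Luc CT-26 cells were made by lentiviral ISRE-luciferase transduction with 8 μg/mL polybrene and kept under 20 μg/mL puromycin. 1.0 × 10^4 ISRE-Luc or WT CT-26 cells were grown overnight. Test compound was serially diluted in DMSO, then in medium, and added for 18 h. Lysates were read by ONE-Glo luminescence (2 s integration), with the WT CT-26 signal subtracted as background. Curves were four-parameter fits.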

[8] = tested on: STAT1 and pSTAT1; experiment: STAT1 and pSTAT1; assay type: cell-based, mouse; settings: CT-26 cells
How it was run: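 CT-26 cells at 75% confluency were treated with test compound at 0.01–1 μM for 16 h (dose-response) or at 0.3 μM over 0–24 h (time course); DMXAA (10 μg/ml, 1 h) served as positive control. Lysis buffer contained protease and phosphatase inhibitors plus 30 μM pan-PARP inhibitor. Bradford-normalized lysates were run on SDS-PAGE and nitrocellulose, probed for STAT1 and phospho-STAT1 Tyr701, detected by HRP chemiluminescence, and bands quantified densitometrically.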

[9] = tested on: secreted IFN-β; experiment: Interferon-β ELISA, CT-26 cells; assay type: cell-based, mouse; settings: 300 nM, 16 h
How it was run: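 CT-26 cells were grown in RPMI-1640 + 10% FBS in 6-well plates. After 24 h, medium was replaced and cells were treated for 16 h with 300 nM test compound, with or without the covalent STING inhibitor H-151 (500 nM). Harvested medium was assayed for IFN-β with a mouse IFN-β ELISA kit. Statistics: one-way ANOVA.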

[10] = biological target: T2, PARP1; settings: in words; cited from earlier work
[11] = biological target: T3, PARP12 (Homo sapiens, UniProt Q9H0J9); settings: in words; cited from earlier work
T3 sequence (Q9H0J9 484-698 limits assumed): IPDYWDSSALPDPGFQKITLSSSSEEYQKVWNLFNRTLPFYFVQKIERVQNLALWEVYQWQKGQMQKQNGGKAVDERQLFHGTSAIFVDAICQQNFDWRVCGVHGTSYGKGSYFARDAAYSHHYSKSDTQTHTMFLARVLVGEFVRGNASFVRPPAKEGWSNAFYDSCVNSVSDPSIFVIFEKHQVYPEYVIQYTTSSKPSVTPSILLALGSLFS

[12] = tested on: CYP1A1 mRNA (AHR target gene); experiment: CYP1A1 mRNA levels in MEFs; assay type: cell-based, mouse; settings: PARP7−/− MEFs, 1 nM TCDD
[13] = increasing concentrations, 16 h

Structure (SMILES): Cc1ccc2c(=O)c3cccc(CC(=O)O)c3oc2c1C [DMXAA, 5,6-Dimethylxanthenone-4-acetic Acid]
STING levels [1]: substantially decreased | pIRF3 [1]: robustly induced | pTBK1 [1]: robustly induced

potency against PARP7 [2]: double-digit nanomolar | potency against PARP1 [3]: double-digit nanomolar | potency against PARP2 [4]: double-digit nanomolar
Structure (SMILES): N#Cc1ccc(N2CCN(C(=O)c3cc(Cc4n[nH]c(=O)c5ccccc45)ccc3F)CC2)nc1 [Phthal01]
fold more potent against PARP7 compared to all other PARP family members ([5]; other than PARP1 and PARP2): at least 12 fold

IC50 ([5]; read-out: IC50 most other PARP family members (does not inhibit up to)): > 3 µM
Structure (SMILES): C[C@@H](COCCC(=O)N1CCN(c2ncc(C(F)(F)F)cn2)CC1)Nc1cn[nH]c(=O)c1C(F)(F)F [RBN-2397]
time of maximal PARP7 protein levels after addition ([6]; 0.3 μM time-course): ~ 16 h | endogenous PARP7 levels [6, 13]: dramatically increased | increase in PARP7 protein abundance compared to KMR-206 ([6]; saturating doses): 2 fold | magnitude of ISRE luciferase response compared to KMR-206 [7]: ~ 2 fold | time of noticeable increase in STAT1 ([8]; 300 nM): 16 h | time of noticeable increase in pSTAT1 ([8]; 300 nM): 4 h | STAT1 and pSTAT1 levels [8, 13]: dose-dependently increased | levels of secreted IFN-β [9]: to a greater extent than KMR-206 | inhibition of PARP1, previous study [10]: double digit nanomolar inhibition | inhibition of PARP12, previous study [11]: double digit nanomolar inhibition

Structure (SMILES): Clc1cc2c(cc1Cl)Oc1cc(Cl)c(Cl)cc1O2 [TCDD, 2,3,7,8-tetrachlorodibenzo-p-dioxin]
CYP1A1 mRNA levels, TCDD alone [12]: robust induction of CYP1A1
